# From PubChem
# Scp1 inh: Scp-1 (human) phosphatase inhibition | AID 493091 | Recombinant Scp1, phosphopeptide, malachite green phosphate absorbance | 0.88% of 340,000 active | inhibition, % at 20 µM;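 active = inhibition above about 50% at 20 µM, limit read from the data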;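 note: plate controls were DMSO wells with enzyme for no effect and wells lacking enzyme for full effect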
# Target sequence (Q9GZU7 76-261 limits assumed): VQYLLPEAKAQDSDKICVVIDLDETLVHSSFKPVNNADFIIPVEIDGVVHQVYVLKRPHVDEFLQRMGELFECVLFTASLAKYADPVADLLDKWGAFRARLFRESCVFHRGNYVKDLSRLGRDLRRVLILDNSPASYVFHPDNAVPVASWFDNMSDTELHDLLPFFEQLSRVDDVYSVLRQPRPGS
#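 Test system: SCP-1 phosphatase catalytic domain, residues 76-261 | Compound dosing: One concentration, 20 µM, with 1.0% DMSO | Schedule: 45 min room-temperature reaction, 5 min colour, 30 min stabiliser | Detection: Absorbance at 630 nm | Read-out basis: % inhibition of SCP-1 phosphate liberation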
# DNMT1 inh: blocks human DNA methyltransferase DNMT1 | P26358 | DNMT1 molecular beacon, Hinp1I cleavage, fluorescence | inhibition (reported as % activation of signal), % at 10 µM | 0.83% of 360,000 active; in the data active = inhibition above about 50%
# LMPTP inh: LMPTP (human) inhibition; recombinant LMPTP-A, OMFP fluorogenic substrate, fluorescence intensity; inhibition, % at 20 µM; 0.22% of 360,000 active; AID 651560;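 active = compounds that cut the enzyme signal by at least half of the control window in the single-dose screen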;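 note: plate controls were DMSO wells with enzyme plus substrate for no effect and substrate without enzyme for full effect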
#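 Test system – LMPTP-A phosphatase enzyme · Quantity – 0.625 nM LMPTP-A final · Reagent – OMFP substrate, 400 µM final · Dosing – one test concentration per compound, 20 µM, with 3% DMSO overall · Timing – 50 min enzyme reaction at room temperature, protected from light · Detection – fluorescence intensity · Controls – substrate-only low control, DMSO enzyme-plus-substrate high control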
# STEP inh: inhibitors of human striatal-enriched phosphatase STEP; P54829; recombinant STEP, OMFP fluorogenic substrate, fluorescence; inhibition, % at 20 µM; 0.25% of 360,000 active; AID 588621;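 active = inhibition at 20 µM, scaled per plate between control wells, above about 37%, limit read from the data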;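 note: 0% = DMSO with enzyme and substrate and 100% = substrate only without enzyme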
#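 Assay system: isolated STEP enzyme. Buffer or medium: pH 6.0 Bis-Tris with DTT and Tween 20. Also added: fluorogenic phosphatase substrate OMFP at 25 µM final. Dosing: 20 µM, 1% DMSO. Timing: 20 min reaction, room temperature, in the dark. Measured by: fluorescence intensity, excitation 480 nm, emission 540 nm. Evaluation: normalized % inhibition.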
# SUMO1-SIM PPI: modulators of human SUMO1-mediated protein-protein interactions. P63165. SUMO1 binding to a labelled peptide, TR-FRET, 1 h. inhibition, % at 20 µM. 0.33% of 360,000 active; in the data active = inhibition above about 37%
# CSN inh: inhibitors of human CSN-mediated cullin deneddylation; Q92905; 0.38% of 360,000 active; Purified CSN, SCF-Nedd8-OG deneddylation, fluorescence polarization; inhibition, % at 12.5 µM;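 active = pattern-corrected inhibition above about 35%, with an unprinted fluorescence ratio check between 0.5 and 1.5, limit read from the data, passing the limit was not always enough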;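 note: 0% = enzyme with substrate and 100% = substrate without enzyme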
# Target sequence (Q92905 whole entry, looked up, one chain of several): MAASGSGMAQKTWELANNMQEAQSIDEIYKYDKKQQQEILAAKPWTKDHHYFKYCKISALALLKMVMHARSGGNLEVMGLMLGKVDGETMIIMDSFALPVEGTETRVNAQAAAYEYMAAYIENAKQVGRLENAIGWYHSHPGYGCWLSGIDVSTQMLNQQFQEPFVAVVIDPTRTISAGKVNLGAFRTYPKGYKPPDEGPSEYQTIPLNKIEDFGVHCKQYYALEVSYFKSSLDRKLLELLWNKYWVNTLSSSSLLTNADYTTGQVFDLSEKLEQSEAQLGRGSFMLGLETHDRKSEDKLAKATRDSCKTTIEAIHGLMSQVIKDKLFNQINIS
#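 Assay system: purified human Csn5 enzyme expressed in HEK293T cells; Input: 0.24 nM Csn5 enzyme, final concentration; Reagent: 10 nM SCFSkp2-Nedd8OG; Compound dosing: 12.5 µM single point; Times: reaction 90 min, room temperature; Technique: fluorescence polarization readout.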
# Scp1 confirm: Scp-1 (human) inhibition, single-dose confirmed; shares compounds with Scp1 inh; AID 540281; recombinant SCP-1 catalytic domain, phosphate release, malachite green absorbance; inhibition, % at 20 µM; 61% of 2,500 active;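 note: plate controls were DMSO with enzyme for no effect and buffer wells lacking enzyme for full effect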
# MG interference: interferes with malachite green readout, flagging false Scp-1 hits. Colorimetric interference counterscreen, malachite green absorbance 630 nm. apparent inhibition (interference), % at 20 µM. shares compounds with Scp1 inh. AID 540313. 2,500 tested, under 10 active;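 note: compounds added after enzyme reaction finished so only phosphate colour detection is probed; plate controls were DMSO wells with completed Scp-1 reaction for no effect and substrate wells lacking enzyme for full effect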
# Scp1 DSF: binds human Scp-1, shifting its melting temperature | shares compounds with Scp1 inh | Recombinant SCP1, Sypro Orange thermal shift Tm | thermal shift relative to vanadate control, % at 40 µM | 25% of 1,500 active | AID 540329;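 active = substances whose mean melting-temperature shift, as a percentage of the reference inhibitor's shift, reaches about 5.3%, limit read from the data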;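 note: 0% = Tm of DMSO wells and 100% = Tm with sodium orthovanadate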
# Active calls of the source: *; . = no result given. Hits are enriched below; roughly 1.9% of the tested compounds scored in any of these assays.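 Rule for the calls, unless noted: active = inhibition of at least 30% at 20 µM; inactive = the rest.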
SMILES,Scp1 inh,DNMT1 inh,LMPTP inh,STEP inh,SUMO1-SIM PPI,CSN inh,Scp1 confirm,MG interference,Scp1 DSF
CC(=O)N1CCc2cc(S(=O)(=O)NC(CC(C)C)C(=O)N3CCc4ccccc4C3)ccc21 (stereo not drawn),-20,2,0,-3,-3,-3,.,.,.
CC12CCC3C(CCC4CC(O)CCC43C)C1CC(=O)C2 (stereo not drawn),.,-4,-1,0,1,-5,.,.,.
COc1ccc(NC(=O)Nc2ccc3c(c2)C(=O)N([C@H](C)CO)C[C@H](C)[C@@H](CN(C)C(=O)Nc2ccccc2)O3)cc1,71*,4,-1,-4,10,5,8,-10,.
CCOC(=O)c1ccc(S(=O)(=O)N2CCN(CC(O)COc3cccc(C(C)=O)c3)CC2)cc1 (stereo not drawn),-8,2,-1,2,-4,7,.,.,.
Cn1c(N)c(S(=O)(=O)N2CCN(c3ccccc3Cl)CC2)c(=O)n(C)c1=O,1,0,0,2,6,1,.,.,.
CCC(=O)N1CCC1(C)C(=O)Nc1ccc2nc(C)ccc2c1 (stereo not drawn),.,-1,-1,2,-1,-1,.,.,.
COCCN1C(=O)c2oc3ccccc3c(=O)c2C1c1ccc(OC)c(OC)c1 (stereo not drawn),60*,5,-1,-2,-5,9,44*,-5,-8
OC(COC1CCCCC1)CN1CCCCC1 (stereo not drawn),55*,0,1,2,-1,3,-18,-17,.
COc1ccc(OCc2cc(C(=O)NCC(C)Oc3cccnc3)no2)c(Cl)c1 (stereo not drawn),-9,-5,2,-2,1,1,.,.,.
CCOC(=O)c1c(N)sc2c1CCC(CC)C2 (stereo not drawn),-3,0,2,1,-5,0,.,.,.
OCc1nc2ccccc2n1/N=C/c1cccs1,-4,0,0,-2,1,4,.,.,.
O=C(CCN1C(=O)C2C3C=CC(C3)C2C1=O)NCc1cccnc1 (stereo not drawn),60*,2,0,-2,0,-3,-11,-15,.
COc1cccc(C2c3cc4c(cc3OC(C)(N3CCCC3)C2C)OCO4)c1O (stereo not drawn),-3,-6,0,1,2,-6,.,.,.
Cc1ccc(NC(=O)CC(=O)Nc2ccc(C)c(C)c2)cc1C,62*,6,1,1,4,3,82*,-2,0
CCCCCC(=O)Nc1cccc(C2=NOC3(C2)C[C@@H](C(N)=O)N(C(=O)c2cc([N+](=O)[O-])cc([N+](=O)[O-])c2)C3)c1 (stereo partly drawn),4,12,-2,1,-26,0,.,.,.
N#Cc1c(N)nc2c(c1N)CC(CO)O2 (stereo not drawn),56*,0,0,-2,3,0,10,2,.
CC1(C)CC(NC(=O)C23CCC(C)(C(=O)C2)C3(C)C)CC(C)(C)N1 (stereo not drawn),-5,2,-1,1,0,3,.,.,.
O=C(O)CSc1c2c(nc3cc(C(=O)Nc4ccc(F)c(Cl)c4)ccc13)CCCC2,52*,-4,2,0,-10,-1,83*,-16,-2
O=C(N/N=C/c1cccc(OC2CSC2)c1)c1ccccc1O,96*,-2,42,21,1,3,59*,-16,-9
O=C(N/N=C/c1cc(Cl)cc([N+](=O)[O-])c1O)c1cc(-c2ccccn2)nc2ccccc12,104*,-9,0,15,11,2,88*,-10,12*
CCCCCCCCn1c2c(c(=N)c3ccccc31)CCC2,-3,5,6,10,-4,6,.,.,.
CC(C)[C@H](NC(N)=O)C(=O)Nc1cccc(S(=O)(=O)NC2=NCCCCC2)c1,4,4,-2,-2,5,6,.,.,.
